# In ChEMBL document CHEMBL1142148, “Antibiotic susceptibility profile of bifidobacteria as affected by oxgall, acid, and hydrogen peroxide stress” (2007):
# Assays:
# [1] = test system: Bifidobacterium longum; test: Antimicrobial activity against 90 mins oxgall-stressed Bifidobacterium longum ATCC 15708 after 18 hrs; assay type: functional
# Outline: (§1)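 Cells pelleted from mid-log MRS culture and resuspended in MRS (initial pH 6.5) with 0.3% (wt/vol) oxgall for 90 min anaerobically at 37°C. They were then regrown in MRS pH 6.5 for 24 h (footnote: 18 h) anaerobically and tested for MIC by the same broth microdilution assay. Median of four repetitions.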
# [2] = test system: Bifidobacterium longum; test: Antimicrobial activity against Bifidobacterium longum P/N 601377; assay type: functional
# Outline: (§2)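 Broth microdilution in MRS plus 0.05% L-cysteine-HCl. Mid-log culture adjusted to OD650 0.1, giving about 2.5 × 10^4 to 5.0 × 10^4 CFU/well, then added to twofold serial dilutions of agent. Plates incubated anaerobically at 37°C for 18 h and read at OD650. MIC is the lowest concentration matching the uninoculated blank OD, taken as the median of four repeats.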
# [3] = test system: Bifidobacterium bifidum; test: Antimicrobial activity against Bifidobacterium bifidum ATCC 15696; assay type: functional; outline: as §2
# [4] = test system: Bifidobacterium pseudolongum; test: Antimicrobial activity against Bifidobacterium pseudolongum ATCC 25562; assay type: functional; outline: as §2
# [5] = test system: Bifidobacterium thermophilum; test: Antimicrobial activity against Bifidobacterium thermophilum ATCC 25866; assay type: functional; outline: as §2
# [6] = Antimicrobial activity against 90 mins oxgall-stressed Bifidobacterium infantis ATCC 15697 after 18 hrs; assay type: functional, Bifidobacterium longum subsp. infantis; settings: Bifidobacterium longum; outline: as §1
# [7] = test system: Bifidobacterium bifidum; test: Antimicrobial activity against 90 mins hydrogen peroxide-stressed Bifidobacterium bifidum BB12 after 18 hrs; assay type: functional
# Outline: (§3)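 Stress applied for 90 min at 37°C under anaerobic conditions, using MRS (initial pH 6.5) containing H2O2 at each strain's own inhibitory concentration. The H2O2 level was set beforehand by microplate tolerance testing. Challenged cells were regrown in MRS for 24 h (footnote: 18 h) before MIC testing by broth microdilution. Median of four repetitions.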
# [8] = test system: Bifidobacterium bifidum; test: Antimicrobial activity against 60 min 1 M HCl-stressed Bifidobacterium bifidum BB12 after 18 hrs; assay type: functional
# Outline: (§4)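 Mid-log MRS culture pelleted and resuspended in MRS broth brought to pH 2.0 with 1 M HCl, held anaerobically at 37°C for 60 min, then subcultured in MRS (pH 6.5) for 24 h anaerobically before MIC testing by broth microdilution (as for unstressed cells). Table footnote gives 18 h anaerobic regrowth after the stress. MIC is the median of four repetitions.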
# [9] = Antimicrobial activity against 60 min 1 M HCl-stressed Bifidobacterium infantis ATCC 15697 after 18 hrs; assay type: functional, Bifidobacterium longum subsp. infantis; settings: Bifidobacterium longum; outline: as §4
# [10] = test system: Bifidobacterium bifidum; test: Antimicrobial activity against 90 mins oxgall-stressed Bifidobacterium bifidum BB12 after 18 hrs; assay type: functional; outline: as §1
# [11] = test system: Bifidobacterium longum; test: Antimicrobial activity against 90 mins hydrogen peroxide-stressed Bifidobacterium longum ATCC 15708 after 18 hrs; assay type: functional; outline: as §3
# [12] = test system: Bifidobacterium pseudolongum; test: Antimicrobial activity against 90 mins oxgall-stressed Bifidobacterium pseudolongum ATCC 25562 after 18 hrs; assay type: functional; outline: as §1
# [13] = test system: Bifidobacterium breve; test: Antimicrobial activity against Bifidobacterium breve ATCC 15700; assay type: functional; outline: as §2
# [14] = test system: Bifidobacterium longum; test: Antimicrobial activity against Bifidobacterium longum ATCC 15707; assay type: functional; outline: as §2
# [15] = test system: Bifidobacterium breve; test: Antimicrobial activity against 90 mins oxgall-stressed Bifidobacterium breve ATCC 15700 after 18 hrs; assay type: functional; outline: as §1
# [16] = test system: Bifidobacterium breve; test: Antimicrobial activity against Bifidobacterium breve R0070; assay type: functional; outline: as §2
# [17] = test system: Bifidobacterium pseudolongum; test: Antimicrobial activity against 60 min 1 M HCl-stressed Bifidobacterium pseudolongum ATCC 25562 after 18 hrs; assay type: functional; outline: as §4
# [18] = test system: Bifidobacterium breve; test: Antimicrobial activity against 60 min 1 M HCl-stressed Bifidobacterium breve R0070 after 18 hrs; assay type: functional; outline: as §4
# [19] = test system: Bifidobacterium breve; test: Antimicrobial activity against 90 mins oxgall-stressed Bifidobacterium breve R0070 after 18 hrs; assay type: functional; outline: as §1
# [20] = Antimicrobial activity against Bifidobacterium infantis ATCC 15697; assay type: functional, Bifidobacterium longum subsp. infantis; settings: Bifidobacterium longum; outline: as §2
# [21] = test system: Bifidobacterium animalis; test: Antimicrobial activity against 90 mins oxgall-stressed Bifidobacterium animalis ATCC 27536 after 18 hrs; assay type: functional; outline: as §1
# [22] = test system: Bifidobacterium bifidum; test: Antimicrobial activity against Bifidobacterium bifidum R0071; assay type: functional; outline: as §2
# [23] = test system: Bifidobacterium bifidum; test: Antimicrobial activity against 90 mins oxgall-stressed Bifidobacterium bifidum R0071 after 18 hrs; assay type: functional; outline: as §1
# [24] = test system: Bifidobacterium bifidum; test: Antimicrobial activity against Bifidobacterium bifidum BB12; assay type: functional; outline: as §2
# [25] = test system: Bifidobacterium animalis; test: Antimicrobial activity against Bifidobacterium animalis ATCC 27536; assay type: functional; outline: as §2
# [26] = test system: Bifidobacterium bifidum; test: Antimicrobial activity against 90 mins hydrogen peroxide-stressed Bifidobacterium bifidum R0071 after 18 hrs; assay type: functional; outline: as §3
# [27] = test system: Bifidobacterium longum; test: Antimicrobial activity against 90 mins hydrogen peroxide-stressed Bifidobacterium longum ATCC 15707 after 18 hrs; assay type: functional; outline: as §3
# [28] = test system: Bifidobacterium longum; test: Antimicrobial activity against 60 min 1 M HCl-stressed Bifidobacterium longum R0175 after 18 hrs; assay type: functional; outline: as §4
# [29] = test system: Bifidobacterium longum; test: Antimicrobial activity against 90 mins oxgall-stressed Bifidobacterium longum R0175 after 18 hrs; assay type: functional; outline: as §1
# [30] = test system: Bifidobacterium breve; test: Antimicrobial activity against 90 mins hydrogen peroxide-stressed Bifidobacterium breve R0070 after 18 hrs; assay type: functional; outline: as §3
# [31] = test system: Bifidobacterium longum; test: Antimicrobial activity against 90 mins oxgall-stressed Bifidobacterium longum P/N 601377 after 18 hrs; assay type: functional; outline: as §1
# [32] = test system: Bifidobacterium breve; test: Antimicrobial activity against 60 min 1 M HCl-stressed Bifidobacterium breve ATCC 15700 after 18 hrs; assay type: functional; outline: as §4
# [33] = test system: Bifidobacterium bifidum; test: Antimicrobial activity against 90 mins oxgall-stressed Bifidobacterium bifidum ATCC 15696 after 18 hrs; assay type: functional; outline: as §1
# [34] = test system: Bifidobacterium bifidum; test: Antimicrobial activity against 60 min 1 M HCl-stressed Bifidobacterium bifidum R0071 after 18 hrs; assay type: functional; outline: as §4
# [35] = test system: Bifidobacterium thermophilum; test: Antimicrobial activity against 90 mins hydrogen peroxide-stressed Bifidobacterium thermophilum ATCC 25866 after 18 hrs; assay type: functional; outline: as §3
# [36] = test system: Bifidobacterium thermophilum; test: Antimicrobial activity against 60 min 1 M HCl-stressed Bifidobacterium thermophilum ATCC 25866 after 18 hrs; assay type: functional; outline: as §4
# [37] = test system: Bifidobacterium thermophilum; test: Antimicrobial activity against 90 mins oxgall-stressed Bifidobacterium thermophilum ATCC 25866 after 18 hrs; assay type: functional; outline: as §1
# [38] = test system: Bifidobacterium breve; test: Antimicrobial activity against 90 mins hydrogen peroxide-stressed Bifidobacterium breve ATCC 15700 after 18 hrs; assay type: functional; outline: as §3
# [39] = test system: Bifidobacterium longum; test: Antimicrobial activity against 90 mins hydrogen peroxide-stressed Bifidobacterium longum R0175 after 18 hrs; assay type: functional; outline: as §3
# [40] = test system: Bifidobacterium animalis; test: Antimicrobial activity against 60 min 1 M HCl-stressed Bifidobacterium animalis ATCC 27536 after 18 hrs; assay type: functional; outline: as §4
# [41] = test system: Bifidobacterium longum; test: Antimicrobial activity against 90 mins hydrogen peroxide-stressed Bifidobacterium longum P/N 601377 after 18 hrs; assay type: functional; outline: as §3
# [42] = test system: Bifidobacterium longum; test: Antimicrobial activity against Bifidobacterium longum R0175; assay type: functional; outline: as §2
# [43] = test system: Bifidobacterium longum; test: Antimicrobial activity against 60 min 1 M HCl-stressed Bifidobacterium longum ATCC 15707 after 18 hrs; assay type: functional; outline: as §4
# [44] = test system: Bifidobacterium animalis; test: Antimicrobial activity against 90 mins hydrogen peroxide-stressed Bifidobacterium animalis ATCC 27536 after 18 hrs; assay type: functional; outline: as §3
# [45] = test system: Bifidobacterium longum; test: Antimicrobial activity against 60 min 1 M HCl-stressed Bifidobacterium longum P/N 601377 after 18 hrs; assay type: functional; outline: as §4
# [46] = test system: Bifidobacterium longum; test: Antimicrobial activity against Bifidobacterium longum ATCC 15708; assay type: functional; outline: as §2
# [47] = test system: Bifidobacterium longum; test: Antimicrobial activity against 90 mins oxgall-stressed Bifidobacterium longum ATCC 15707 after 18 hrs; assay type: functional; outline: as §1
smiles,measurement,setting,value
CN(C)[C@@H]1C(O)=C(C(N)=O)C(=O)[C@@]2(O)C(O)=C3C(=O)c4c(O)cccc4[C@@](C)(O)[C@H]3C[C@@H]12.Cl [TETRACYCLINE HYDROCHLORIDE],MIC,[1],125 µg/mL
same,MIC,[2],15.6 µg/mL
same,MIC,[3],31.2 µg/mL
same,MIC,[4],15.6 µg/mL
same,MIC,[5],62.5 µg/mL
same,MIC,[6],250 µg/mL
same,MIC,[7],7.8 µg/mL
same,MIC,[8],0.98 µg/mL
same,MIC,[9],125 µg/mL
same,MIC,[10],3.9 µg/mL
same,MIC,[11],31.2 µg/mL
same,MIC,[12],125 µg/mL
same,MIC,[13],31.2 µg/mL
same,MIC,[14],62.5 µg/mL
same,MIC,[15],31.2 µg/mL
same,MIC,[16],62.5 µg/mL
same,MIC,[17],0.98 µg/mL
same,MIC,[18],31.2 µg/mL
same,MIC,[19],62.5 µg/mL
same,MIC,[20],125 µg/mL
same,MIC,[21],125 µg/mL
same,MIC,[22],31.2 µg/mL
same,MIC,[23],62.5 µg/mL
same,MIC,[24],15.6 µg/mL
same,MIC,[25],3.9 µg/mL
same,MIC,[26],62.5 µg/mL
same,MIC,[27],7.8 µg/mL
same,MIC,[28],0.98 µg/mL
same,MIC,[29],125 µg/mL
same,MIC,[30],7.8 µg/mL
same,MIC,[31],62.5 µg/mL
same,MIC,[32],250 µg/mL
same,MIC,[33],125 µg/mL
same,MIC,[34],31.2 µg/mL
same,MIC,[35],15.6 µg/mL
same,MIC,[36],125 µg/mL
same,MIC,[37],125 µg/mL
same,MIC,[38],31.2 µg/mL
same,MIC,[39],15.6 µg/mL
same,MIC,[40],62.5 µg/mL
same,MIC,[41],125 µg/mL
same,MIC,[42],62.5 µg/mL
same,MIC,[43],62.5 µg/mL
same,MIC,[44],62.5 µg/mL
same,MIC,[45],0.98 µg/mL
same,MIC,[46],31.2 µg/mL
same,MIC,[47],125 µg/mL
NC[C@H]1O[C@H](O[C@H]2[C@H](O)[C@@H](O[C@H]3O[C@H](CO)[C@@H](O)[C@H](N)[C@H]3O)[C@H](N)C[C@@H]2N)[C@H](O)[C@@H](O)[C@@H]1O [KANAMYCIN],MIC,[1],500 µg/mL
same,MIC,[2],250 µg/mL
same,MIC,[3],> 500 µg/mL
same,MIC,[4],> 500 µg/mL
same,MIC,[5],> 500 µg/mL
same,MIC,[6],> 500 µg/mL
same,MIC,[7],500 µg/mL
same,MIC,[8],250 µg/mL
same,MIC,[9],500 µg/mL
same,MIC,[10],500 µg/mL
same,MIC,[11],500 µg/mL
same,MIC,[12],500 µg/mL
same,MIC,[13],> 500 µg/mL
same,MIC,[14],500 µg/mL
same,MIC,[15],500 µg/mL
same,MIC,[16],500 µg/mL
same,MIC,[17],250 µg/mL
same,MIC,[18],500 µg/mL
same,MIC,[19],500 µg/mL
same,MIC,[20],> 500 µg/mL
same,MIC,[21],500 µg/mL
same,MIC,[22],500 µg/mL
same,MIC,[23],500 µg/mL
same,MIC,[24],> 500 µg/mL
same,MIC,[25],500 µg/mL
same,MIC,[26],500 µg/mL
same,MIC,[27],500 µg/mL
same,MIC,[28],250 µg/mL
same,MIC,[29],500 µg/mL
same,MIC,[30],500 µg/mL
same,MIC,[31],250 µg/mL
same,MIC,[32],500 µg/mL
same,MIC,[33],125 µg/mL
same,MIC,[34],0.98 µg/mL
same,MIC,[35],500 µg/mL
same,MIC,[36],500 µg/mL
same,MIC,[37],500 µg/mL
same,MIC,[38],> 500 µg/mL
same,MIC,[39],500 µg/mL
same,MIC,[40],500 µg/mL
same,MIC,[41],250 µg/mL
same,MIC,[42],500 µg/mL
same,MIC,[43],500 µg/mL
same,MIC,[44],500 µg/mL
same,MIC,[45],250 µg/mL
same,MIC,[46],500 µg/mL
same,MIC,[47],250 µg/mL
